High-throughput results from PubChem BioAssay.
Hits are enriched below; roughly 2.9% of the tested compounds scored in any of these assays.
PAX8 reporter: inhibitors of PAX8 transcriptional activity in RMG-I cells; RMG-I TPO-luciferase reporter, SteadyGlo, 24 h; inhibition, % at 12.6 µM; actives 1.2% (n = 360,000);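 active = mean replicate inhibition at least 60% with every replicate also reaching 60%; inconclusive = only one of the two criteria is met; inactive = mean below 60% and not all replicates reaching 60%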;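 also: luciferase light reporting Pax8 driven TPO promoter activity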
CDK5 p35 inh: blocks human CDK5/p35 kinase activity. actives 0.01% (n = 330,000). Q00535+Q15078. Recombinant CDK5/p35, ADP-Glo luminescence, 60 min. inhibition, % at 10 µM;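 active = highest replicate inhibition of at least 50% and at least 75% of replicates reaching 50%; inconclusive = only one of the two criteria met; inactive = both criteria failed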
Target sequence (Q00535 whole entry, looked up): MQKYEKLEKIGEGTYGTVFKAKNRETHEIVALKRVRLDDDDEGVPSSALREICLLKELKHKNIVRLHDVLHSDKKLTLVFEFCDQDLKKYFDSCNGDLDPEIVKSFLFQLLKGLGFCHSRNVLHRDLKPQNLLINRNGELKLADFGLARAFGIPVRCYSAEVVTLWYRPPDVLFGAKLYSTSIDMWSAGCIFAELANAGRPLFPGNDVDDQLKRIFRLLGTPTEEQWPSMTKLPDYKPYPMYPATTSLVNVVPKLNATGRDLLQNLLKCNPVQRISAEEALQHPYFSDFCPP
Target sequence (Q15078 whole entry, looked up): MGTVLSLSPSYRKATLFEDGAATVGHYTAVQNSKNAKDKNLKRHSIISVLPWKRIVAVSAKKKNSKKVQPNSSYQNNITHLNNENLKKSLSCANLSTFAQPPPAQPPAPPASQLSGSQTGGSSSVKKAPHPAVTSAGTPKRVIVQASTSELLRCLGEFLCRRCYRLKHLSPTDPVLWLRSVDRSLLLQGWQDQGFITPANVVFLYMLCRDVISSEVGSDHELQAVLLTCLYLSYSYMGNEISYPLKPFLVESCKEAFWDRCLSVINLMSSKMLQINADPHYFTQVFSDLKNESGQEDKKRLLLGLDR
dFosB activator: activators of mouse delta FosB homodimer; purified delta FosB, TAMRA-CDK5 oligo fluorescence polarization; percent of positive-control signal above neutral wells; activation, % at 25 µM; actives 0.99% (n = 340,000); AID 493131;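 active = mean activation above about 17%, with every replicate also reaching it, limit read from the data, passing the limit was not always enough; inconclusive = only one of the two conditions met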
Env fusion inh: inhibitors of HIV Env-mediated cell fusion | inhibition, % at 12.3 µM | HeLa-JRFL Env/CEM21 cell fusion, luciferase | actives 1.1% (n = 360,000);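 active = mean replicate inhibition score of at least 50 and every replicate individually at or above 50; inconclusive = only one of the two criteria met; inactive = mean below 50 and not all replicates reaching 50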
INS-1E GSIS act: primary screen for activators of insulin secretion dependent on glucose, INS-1E cells, GLuc reporter luminescence; INS-1E GLuc reporter insulin secretion, 2-3 h; activation, % at 16.6 µM; actives 0.61% (n = 370,000);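 active = lowest replicate activation of at least 40%, so every replicate reaches that level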
Cneo AK release: Cryptococcus neoformans lysis via adenylate kinase release | C. neoformans lysis, adenylate kinase release luminescence, 4 h; normalised: neutral wells 0, clomiphene wells 100 | lysis activity, % at 15 µM | actives 0.2% (n = 360,000);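 active = mean lysis activity across replicates of at least 80%, whatever share of replicates individually reach that level; inactive = mean lysis activity below 80%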
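Material: C. neoformans cells | Amount: Yeast cell density of 5 × 10^6 cells/mL | Medium: Fresh YPD growth medium | Dosing: Single dose | Times: Static 4 h at 37 °C with compound, 1 h detection | Detection: AK luminescence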
Large screens that a line does not name were inactive; ! = repeats disagree; [ ] = another dose, or the depositor's remark.

C[C@H](CO)N1C[C@H](C)[C@H](CN(C)Cc2ccccc2)OCCCC[C@H](C)Oc2ccc(NC(=O)Nc3ccc(C(F)(F)F)cc3)cc2C1=O	PAX8 reporter 115, Env fusion inh 66[16.7 µM] (no result: CDK5 p35 inh, dFosB activator)
O=[N+]([O-])c1ccc(S(=O)(=O)CC(CN2CCCCC2)N2CCCCC2)cc1 (stereo not given)	none (no result: Cneo AK release)
COc1ccc(CNC(=O)COC(=O)c2cc(C)nc3ccccc23)cc1	INS-1E GSIS act 46 (no result: PAX8 reporter)
CN1C[C@H]2[C@@H](c3ccccc31)[C@@H](CO)N2C(=O)CN1CCOCC1	none (no result: CDK5 p35 inh, dFosB activator, Env fusion inh)
COCCn1nnnc1CN(CCc1ccccc1)Cc1cc2cc(OC)ccc2[nH]c1=O	Env fusion inh 76.9 (no result: PAX8 reporter, Cneo AK release)
C=CCOc1ccc(NC(=O)C(=O)NCCCn2ccnc2)cc1	none (no result: PAX8 reporter)
O=C(C[C@@H]1CC[C@H]2[C@@H](COC[C@H](O)CN2S(=O)(=O)c2cccc(Cl)c2)O1)Nc1ccc(-c2ccccc2)cc1	PAX8 reporter 67.4 (no result: CDK5 p35 inh, dFosB activator, Env fusion inh)
CC1(Cc2ccc(Cl)cc2)C(=O)Nc2ccc(-c3cccnc3)cc21 (stereo not given)	Env fusion inh 68.9 (no result: CDK5 p35 inh, dFosB activator)
O=C(C1CCCCC1)N1CC2(C1)[C@H](c1ccccc1)[C@H](CO)N2C(=O)c1cccnc1	none (no result: CDK5 p35 inh, dFosB activator, Env fusion inh, Cneo AK release)
Cc1cc(CNC(=O)c2cc(-c3ccccc3)nc3ccccc23)nn1C	none (no result: Cneo AK release)
CN1CCN(C(=O)C[C@H]2C[C@@H]3c4cc(NC(=O)Cc5ccncc5)ccc4O[C@@H]3[C@H](CO)O2)CC1	none (no result: CDK5 p35 inh, dFosB activator)
COc1ccc(-c2cc(-c3nc4ccccn4c3NCc3ccccc3)ccc2OC)cc1	PAX8 reporter 102, Env fusion inh inconclusive
C[C@H](CO)N1C[C@H](C)[C@H](CN(C)S(=O)(=O)c2ccc(F)cc2)Oc2ccc(NS(=O)(=O)c3ccc(F)cc3)cc2CC1=O	none (no result: CDK5 p35 inh, dFosB activator)
COc1ccc(-c2noc(CCCC(=O)O)n2)cc1	Env fusion inh 84 (no result: PAX8 reporter, INS-1E GSIS act)
COc1ccccc1NC(=O)N[C@@H]1CC[C@@H](CC(=O)N[C@@H](C)c2ccccc2)O[C@H]1CO	none (no result: CDK5 p35 inh, dFosB activator)
CC(C)(C)SC(=O)CC1NS(=O)(=O)OCC1NC(=O)OCC(Cl)(Cl)Cl (stereo not given)	Env fusion inh 63 (no result: INS-1E GSIS act)
COc1ccc2c3c(n(C)c2c1)[C@@H](CO)N(CC1CC1)CC31CCN(Cc2nccs2)CC1	none (no result: PAX8 reporter, CDK5 p35 inh, dFosB activator, Env fusion inh, Cneo AK release)
C[C@@H]1CN([C@@H](C)CO)C(=O)c2cc(NS(=O)(=O)c3cccs3)ccc2O[C@@H](C)CCCCO[C@@H]1CN(C)C(=O)c1ccccc1	none (no result: CDK5 p35 inh, dFosB activator)
CN1CCN(S(=O)(=O)c2ccc(NC(=O)Nc3cccc(Cl)c3)cc2)CC1	none (no result: PAX8 reporter, Env fusion inh, INS-1E GSIS act, Cneo AK release)
CCS(=O)(=O)N[C@@H]1C=C[C@H](CC(=O)Nc2ccc(-c3ccccc3)cc2)O[C@@H]1CO	none (no result: CDK5 p35 inh, dFosB activator)
CCOCCOC(=O)c1[nH]c2c(c1C)C(=O)CC(c1ccc(N(C)C)cc1)C2 (stereo not given)	none
C#CC1(O)CCC2C3CCC4=C(CCC(=O)C4)C3CCC21C (stereo not given)	Env fusion inh 62
O=C(Nc1ccc(Cl)cc1)N[C@H]1CC[C@H](CCNS(=O)(=O)c2ccccc2F)O[C@@H]1CO	none (no result: CDK5 p35 inh, dFosB activator)
Cc1ccc2nc(-c3ccc4c(c3)OCCO4)cn2c1	PAX8 reporter 87
CCN(CC)c1ncnc2ccc(Br)cc12	Env fusion inh 87 (no result: PAX8 reporter)
Cc1noc(C)c1S(=O)(=O)Nc1ccc2c(c1)C(=O)N([C@@H](C)CO)C[C@@H](C)[C@@H](CN(C)CC1CC1)OCCCC[C@@H](C)O2	none (no result: CDK5 p35 inh, dFosB activator, Env fusion inh, Cneo AK release)
CC(C)=CCNc1ncnc2c1c(C#N)cn2C1OC(CO)C(O)C1O (stereo not given)	PAX8 reporter 87.2, Env fusion inh 58.0 (no result: Cneo AK release)
CC[C@@]1(C(=O)OC)N[C@H](CN(C)C(=O)Nc2ccc(C)cc2)[C@@H]2C(=O)N(Cc3ccccc3)C(=O)[C@@H]21	Env fusion inh 66
CC(=O)N1[C@@H]2c3ccc(-c4ccncc4)c(=O)n3C[C@@H]2[C@@H](CO)[C@@H]1C(=O)NCc1ccccc1Cl	none (no result: PAX8 reporter, CDK5 p35 inh, dFosB activator, Env fusion inh)
Nc1nc(N)c(-c2cccc(C(F)(F)F)c2)c(Cc2cccc(C(F)(F)F)c2)n1	dFosB activator 16 (no result: INS-1E GSIS act, Cneo AK release)
Cc1ccc(C)c(-c2cc(C(=O)Nc3sc(C)c(C)c3C(N)=O)c3ccccc3n2)c1	Env fusion inh 89 (no result: PAX8 reporter)
C[C@H]1CCCCO[C@@H](CN(C)S(=O)(=O)c2ccc(Cl)cc2)[C@@H](C)CN([C@@H](C)CO)C(=O)c2cc(NC(=O)CCC(F)(F)F)ccc2O1	PAX8 reporter 73 (no result: CDK5 p35 inh, dFosB activator)
COCC(=O)N(C)C[C@@H]1Oc2ncc(C#CCC3CCCC3)cc2C(=O)N([C@H](C)CO)C[C@H]1C	Cneo AK release 87 (no result: PAX8 reporter, CDK5 p35 inh, dFosB activator)
CC(O)c1nc2ccccc2n1C/C=C/c1ccccc1 (stereo not given)	none (no result: PAX8 reporter, INS-1E GSIS act)
CSc1cccc(NC(=O)C2CCCN(S(=O)(=O)c3cccs3)C2)c1 (stereo not given)	none
Cc1ccc(NC2CCCN(C(=O)c3cccnc3)C2)cc1C (stereo not given)	none (no result: Env fusion inh)
CCCNC(=O)N1C[C@H](O)COC[C@@H]2O[C@@H](CC(=O)N3CCCCC3)CC[C@H]21	none (no result: CDK5 p35 inh, dFosB activator, Env fusion inh)
Cc1ccc(C(=O)Nc2ncc(C)s2)s1	none
C[C@@H]1CN([C@H](C)CO)C(=O)c2c(c3ccccc3n2C)-c2ccccc2CO[C@H]1CN(C)C(=O)Nc1cccc(C(F)(F)F)c1	PAX8 reporter 79 (no result: CDK5 p35 inh, dFosB activator, Env fusion inh, Cneo AK release)
COc1ncnc2c1ncn2CCCNCCCN1CCCC1=O	PAX8 reporter 72 (no result: CDK5 p35 inh, dFosB activator)
CO[C@H]1CN(C)C(=O)c2ccc(NC(=O)c3cnccn3)cc2OC[C@H](C)N(C(C)=O)C[C@H]1C	none (no result: PAX8 reporter, CDK5 p35 inh, dFosB activator, Env fusion inh)
C[C@@H]1CN([C@H](C)CO)C(=O)c2cc(NC(=O)NC3CCCCC3)ccc2O[C@@H](C)CCCCO[C@@H]1CN(C)Cc1ccc(Cl)c(Cl)c1	PAX8 reporter 70.9 (no result: CDK5 p35 inh, dFosB activator)
C[C@@H]1CN([C@@H](C)CO)C(=O)c2c(c3ccccc3n2C)-c2ccccc2CO[C@H]1CN(C)C(=O)c1ccc(F)cc1	none (no result: PAX8 reporter, CDK5 p35 inh, dFosB activator, Env fusion inh)
COc1ccccc1-c1ccc2c(c1)C(C)(Cc1ccc(F)c(Cl)c1)C(=O)N2 (stereo not given)	Env fusion inh 95.9 (no result: CDK5 p35 inh, dFosB activator)
COc1ccc2c(c1)[C@H]1[C@H](CO2)[C@H](c2ccccc2)[C@]2(C)C(=O)Nc3cc(OC)c(OC)cc3C(=O)N12	Env fusion inh 102
C=CC[C@H](CC(=O)N(CCO)Cc1ccccc1)C(=O)N[C@H](COC(=O)[C@@H](CC=C)Cc1ccc(F)cc1)Cc1ccccc1	PAX8 reporter 80, Env fusion inh inconclusive
Cc1ccc(-c2nnc3sc(-c4ccncc4)nn23)cc1	dFosB activator inconclusive, INS-1E GSIS act 67 (no result: PAX8 reporter, Env fusion inh)
COc1ccc(NC(=O)Nc2ccc3c(c2)CC(=O)N([C@@H](C)CO)C[C@@H](C)[C@H](CN(C)Cc2ccc(-c4ccccc4)cc2)O3)cc1	PAX8 reporter 74.9 (no result: CDK5 p35 inh, dFosB activator)
CCSc1ccc(-c2nn(-c3ccccc3)cc2/C=C(/C#N)C(=O)NC)cc1	INS-1E GSIS act 65
